In ChEMBL document CHEMBL1136888, “Design, synthesis, and biological evaluation of novel diarylalkyl amides as TRPV1 antagonists” (Bioorg Med Chem, 2009):

Target: Transient receptor potential cation channel subfamily V member 1 (Rattus norvegicus, UniProt O35433)
Assay: Antagonist activity at TRPV1 in Sprague-Dawley rat DRG neuron assessed as reduction of capsaicin-stimulated 45Ca2+ uptake
Format: functional
Summary of the method: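 Neonatal Sprague-Dawley rat DRG neurons (all spinal levels) dissociated with collagenase/trypsin and cultured 3 days with C6 glioma-conditioned medium. Washed in HEPES (10 mM, pH 7.4) Ca/Mg-free HBSS. Exposed to 45Ca2+ plus 0.5 µM capsaicin with compound for 10 min at room temperature. Cells washed, SDS-lysed, scintillation counted.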

Transient receptor potential cation channel subfamily V member 1, sequence (O35433 whole entry): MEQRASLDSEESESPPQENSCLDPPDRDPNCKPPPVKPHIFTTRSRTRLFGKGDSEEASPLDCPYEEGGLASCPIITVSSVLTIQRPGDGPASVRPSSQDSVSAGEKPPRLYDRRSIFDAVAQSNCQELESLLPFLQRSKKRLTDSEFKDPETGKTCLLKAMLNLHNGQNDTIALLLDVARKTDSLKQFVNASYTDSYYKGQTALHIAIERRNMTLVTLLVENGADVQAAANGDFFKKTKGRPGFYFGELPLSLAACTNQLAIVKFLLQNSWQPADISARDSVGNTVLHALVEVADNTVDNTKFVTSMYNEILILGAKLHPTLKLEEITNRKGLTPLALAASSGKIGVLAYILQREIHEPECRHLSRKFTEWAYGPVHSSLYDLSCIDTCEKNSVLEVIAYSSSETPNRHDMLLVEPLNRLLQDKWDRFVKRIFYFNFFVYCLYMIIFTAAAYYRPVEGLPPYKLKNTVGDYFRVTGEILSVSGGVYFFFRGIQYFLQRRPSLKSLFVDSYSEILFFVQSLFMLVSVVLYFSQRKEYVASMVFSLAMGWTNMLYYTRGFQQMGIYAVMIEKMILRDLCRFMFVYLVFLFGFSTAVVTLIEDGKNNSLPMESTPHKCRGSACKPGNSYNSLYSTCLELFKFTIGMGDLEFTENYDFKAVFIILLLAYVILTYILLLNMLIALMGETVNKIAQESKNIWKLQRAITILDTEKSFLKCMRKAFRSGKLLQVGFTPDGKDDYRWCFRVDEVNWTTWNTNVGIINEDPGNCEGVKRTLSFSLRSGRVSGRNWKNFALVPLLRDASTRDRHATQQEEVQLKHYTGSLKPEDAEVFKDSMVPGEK

Structure (SMILES)	IC50
CC(C)(C)c1ccc(CNC(=O)NCc2ccc(NS(C)(=O)=O)c(F)c2)cc1	710 nM
CS(=O)(=O)Nc1ccc(CNC(=O)/C=C/c2ccc(I)cc2)cc1F	> 10000 nM
CC(C)(C)c1ccc(CCC(=O)NCc2cc(F)c(NS(C)(=O)=O)c(C#N)c2)cc1	85 nM
CC(C)(C)c1ccc(CNC(=O)CCc2ccc(NS(C)(=O)=O)c(F)c2)cc1	2800 nM
CC1(C)Cc2cc(CCC(=O)NCc3ccc(NS(C)(=O)=O)c(F)c3)ccc2O1	> 10000 nM
CS(=O)(=O)Nc1ccc(CNC(=O)CCc2ccccc2)cc1F	> 10000 nM
CC1(C)Cc2cc(/C=C/C(=O)NCc3ccc(NS(C)(=O)=O)c(F)c3)ccc2O1	4300 nM
CC(C)(C)c1cc(/C=C/C(=O)NCc2ccc(NS(C)(=O)=O)c(F)c2)c2c(c1)CCCO2	920 nM
CC1(C)CCC(C)(C)c2cc(CCC(=O)NCc3cc(F)c(NS(C)(=O)=O)c(C#N)c3)ccc21	57 nM
CC(C)(C)c1cc2c(c(CCC(=O)NCc3ccc(NS(C)(=O)=O)c(F)c3)c1)OCCC2	280 nM
CC(C)(C)c1ccc(CCC(=O)NCc2ccc(NS(C)(=O)=O)c(F)c2)cc1	170 nM
CC(C)Cc1ccc(CCC(=O)NCc2ccc(NS(C)(=O)=O)c(F)c2)cc1	640 nM
CC1(C)CCc2cc(/C=C/C(=O)NCc3ccc(NS(C)(=O)=O)c(F)c3)ccc2O1	1400 nM
CC1(C)CCc2cc(CCC(=O)NCc3ccc(NS(C)(=O)=O)c(F)c3)ccc2O1	7200 nM
CS(=O)(=O)Nc1ccc(CNC(=O)CCc2ccc(CC3CC3)cc2)cc1F	360 nM
CS(=O)(=O)Nc1ccc(CNC(=O)CCc2ccc(C(F)(F)F)cc2)cc1F	4600 nM
CS(=O)(=O)Nc1ccc(CNC(=O)CCc2cc(C(F)(F)F)cc(C(F)(F)F)c2)cc1F	2500 nM
CC1(C)CCC(C)(C)c2cc(/C=C/C(=O)NCc3ccc(NS(C)(=O)=O)c(F)c3)ccc21	340 nM
CC1(C)CCC(C)(C)c2cc(CCC(=O)NCc3ccc(NS(C)(=O)=O)c(F)c3)ccc21	180 nM
CC(C)(C)c1cc(/C=C/C(=O)NCc2ccc(NS(C)(=O)=O)c(F)c2)c2c(c1)CCO2	1500 nM
CC(C)Oc1ccc(CCC(=O)NCc2ccc(NS(C)(=O)=O)c(F)c2)cc1	> 10000 nM
CC(C)(C)Oc1ccc(CCC(=O)NCc2ccc(NS(C)(=O)=O)c(F)c2)cc1	> 10000 nM
CS(=O)(=O)Nc1ccc(CNC(=O)CCc2ccc(Br)cc2)cc1F	> 10000 nM
CC(C)(C)c1cc2c(c(CCC(=O)NCc3ccc(NS(C)(=O)=O)c(F)c3)c1)OCC2	5000 nM
CC1(c2ccc(CCC(=O)NCc3cc(F)c(NS(C)(=O)=O)c(C#N)c3)cc2)CC1	210 nM
CC(C)(C)c1cc(CCC(=O)NCc2ccc(NS(C)(=O)=O)c(F)c2)cc(C(C)(C)C)c1	200 nM
CC1(c2ccc(/C=C/C(=O)NCc3ccc(NS(C)(=O)=O)c(F)c3)cc2)CC1	390 nM
